Laboratory results reported in PMC9594912 (International Journal of Nanomedicine, 2022).

Assays:
UC induced by DSS = assay: DSS colitis: histological examination of colon; assay type: in vivo, Balb/c mice; settings: SASP 500 mg/kg; Pae-Lips-H 400 mg/kg
In short: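 Male Balb/c mice (10 weeks, n = 6/group) given 3% (w/v) DSS in drinking water for 7 days. Dosed by gavage twice daily, suspended in 0.5% CMC-Na. Distal colon (~2 cm) fixed in 10% formaldehyde and HE-stained. Scored for mucosal inflammation severity, lesion extent and crypt damage.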

[1] = RAW264.7 cell viability, MTT assay; assay type: cell-based; settings: mouse, RAW 264.7 macrophages
In short: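 Log-phase RAW264.7 macrophages seeded at 10,000/well in 96-well plates and grown 24 h. Treated for 24 h with graded concentrations of free or liposomal test compound, 6 replicate wells per group. Then 0.5% MTT added for 4 h, formazan dissolved in DMSO, absorbance read at 490 nm.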

P-gp [2] = biological target: P-gp (Homo sapiens, UniProt P08183); assay: Caco-2 transport with P-gp inhibitor Ver; assay type: in vitro ADME; settings: Ver 100 μmol/L; increase taken to indicate a substrate of P-gp
Sequence of P-gp (Homo sapiens, UniProt P08183) (P08183 whole entry): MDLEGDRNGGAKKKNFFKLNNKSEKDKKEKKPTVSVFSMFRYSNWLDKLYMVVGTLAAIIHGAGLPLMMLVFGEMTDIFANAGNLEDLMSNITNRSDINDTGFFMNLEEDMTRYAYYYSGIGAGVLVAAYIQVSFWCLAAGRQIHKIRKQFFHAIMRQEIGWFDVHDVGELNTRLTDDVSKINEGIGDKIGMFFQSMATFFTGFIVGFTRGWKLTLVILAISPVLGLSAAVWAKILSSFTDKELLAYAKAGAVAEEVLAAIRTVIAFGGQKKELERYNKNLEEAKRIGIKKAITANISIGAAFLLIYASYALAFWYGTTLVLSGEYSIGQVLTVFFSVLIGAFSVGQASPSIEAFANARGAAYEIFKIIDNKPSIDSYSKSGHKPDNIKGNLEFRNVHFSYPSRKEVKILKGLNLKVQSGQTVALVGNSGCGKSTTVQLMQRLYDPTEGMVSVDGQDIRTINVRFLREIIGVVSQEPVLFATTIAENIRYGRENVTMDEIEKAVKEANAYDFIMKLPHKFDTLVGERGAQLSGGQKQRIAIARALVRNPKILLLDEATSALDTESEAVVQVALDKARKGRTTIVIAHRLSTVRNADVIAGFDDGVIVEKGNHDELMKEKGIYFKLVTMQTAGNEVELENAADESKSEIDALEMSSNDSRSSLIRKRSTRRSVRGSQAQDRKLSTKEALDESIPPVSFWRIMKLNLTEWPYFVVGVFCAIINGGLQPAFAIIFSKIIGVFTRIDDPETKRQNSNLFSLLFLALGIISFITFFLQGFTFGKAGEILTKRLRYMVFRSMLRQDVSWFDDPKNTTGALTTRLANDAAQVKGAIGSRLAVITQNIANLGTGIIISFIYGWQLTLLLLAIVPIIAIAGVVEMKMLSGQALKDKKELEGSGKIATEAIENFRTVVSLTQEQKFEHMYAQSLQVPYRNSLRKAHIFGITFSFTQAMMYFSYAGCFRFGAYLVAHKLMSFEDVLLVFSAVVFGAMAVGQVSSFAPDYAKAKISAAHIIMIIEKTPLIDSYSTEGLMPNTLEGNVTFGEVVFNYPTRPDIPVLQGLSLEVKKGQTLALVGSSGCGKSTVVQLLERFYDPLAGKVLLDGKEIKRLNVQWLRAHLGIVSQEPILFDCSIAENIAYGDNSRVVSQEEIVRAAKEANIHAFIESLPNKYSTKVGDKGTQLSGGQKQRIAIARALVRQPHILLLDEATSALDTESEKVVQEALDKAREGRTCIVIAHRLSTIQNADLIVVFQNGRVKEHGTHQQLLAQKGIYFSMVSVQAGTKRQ
In short: (§1)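 Bidirectional transport across 21-day Caco-2 monolayers (TEER >300 Ω·cm2) in pH 7.4 HBSS. Free or liposomal test compound at 2.5, 5, 10 μg/mL, with efflux inhibitor added: verapamil 100 μmol/L (P-gp), indomethacin 200 μmol/L (MRP2) or reserpine 50 μmol/L (BCRP). Receiver sampled at 30–180 min with replacement. Triplicate runs; Papp from ΔQ/Δt, area and C0.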

Caco-2 cells = assay: Caco-2 cell viability, MTT assay; assay type: cell-based, human
In short: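 Caco-2 cells seeded at 10,000/well in 96-well plates and grown 24 h at 37°C, 5% CO2. Exposed to increasing concentrations of free or liposomal test compound for 4 h, with α-MEM as negative control. Then 0.5% MTT added for 4 h at 37°C, formazan dissolved in DMSO, A490 read. Viability expressed as percent of control.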

BCRP [3] = biological target: T1, BCRP (Homo sapiens, UniProt Q9UNQ0); assay: Caco-2 transport with BCRP inhibitor Res; assay type: in vitro ADME; settings: Res 50 μmol/L; increase taken to indicate a substrate of BCRP
T1 sequence (Q9UNQ0 1-655): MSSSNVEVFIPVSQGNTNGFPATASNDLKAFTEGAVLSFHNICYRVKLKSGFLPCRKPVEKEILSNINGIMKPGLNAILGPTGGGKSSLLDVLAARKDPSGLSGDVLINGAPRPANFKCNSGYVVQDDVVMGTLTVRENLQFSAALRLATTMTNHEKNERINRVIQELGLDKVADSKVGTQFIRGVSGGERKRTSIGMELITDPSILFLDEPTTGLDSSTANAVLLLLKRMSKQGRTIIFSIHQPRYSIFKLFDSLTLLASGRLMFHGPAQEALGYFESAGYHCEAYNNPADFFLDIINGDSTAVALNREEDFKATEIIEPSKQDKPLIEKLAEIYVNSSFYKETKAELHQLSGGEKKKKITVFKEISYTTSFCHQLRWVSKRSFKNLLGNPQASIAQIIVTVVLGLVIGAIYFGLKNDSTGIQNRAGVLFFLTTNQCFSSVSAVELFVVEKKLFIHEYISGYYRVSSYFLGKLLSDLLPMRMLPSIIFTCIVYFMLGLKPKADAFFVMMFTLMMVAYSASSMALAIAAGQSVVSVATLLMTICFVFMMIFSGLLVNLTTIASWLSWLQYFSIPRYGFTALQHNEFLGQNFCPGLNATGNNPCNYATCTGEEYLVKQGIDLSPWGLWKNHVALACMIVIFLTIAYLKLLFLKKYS
In short: as §1

P-gp [4] = assay: SPIP with P-gp inhibitor verapamil; settings: Ver 100 μmol/L; increase taken to indicate a substrate of P-gp
MRP2 [5] = biological target: MRP2 (Homo sapiens, UniProt Q92887); assay: Caco-2 transport with MRP2 inhibitor Indo; assay type: in vitro ADME; settings: Indo 200 μmol/L; increase taken to indicate a substrate of MRP2
Sequence of MRP2 (Homo sapiens, UniProt Q92887) (Q92887 whole entry): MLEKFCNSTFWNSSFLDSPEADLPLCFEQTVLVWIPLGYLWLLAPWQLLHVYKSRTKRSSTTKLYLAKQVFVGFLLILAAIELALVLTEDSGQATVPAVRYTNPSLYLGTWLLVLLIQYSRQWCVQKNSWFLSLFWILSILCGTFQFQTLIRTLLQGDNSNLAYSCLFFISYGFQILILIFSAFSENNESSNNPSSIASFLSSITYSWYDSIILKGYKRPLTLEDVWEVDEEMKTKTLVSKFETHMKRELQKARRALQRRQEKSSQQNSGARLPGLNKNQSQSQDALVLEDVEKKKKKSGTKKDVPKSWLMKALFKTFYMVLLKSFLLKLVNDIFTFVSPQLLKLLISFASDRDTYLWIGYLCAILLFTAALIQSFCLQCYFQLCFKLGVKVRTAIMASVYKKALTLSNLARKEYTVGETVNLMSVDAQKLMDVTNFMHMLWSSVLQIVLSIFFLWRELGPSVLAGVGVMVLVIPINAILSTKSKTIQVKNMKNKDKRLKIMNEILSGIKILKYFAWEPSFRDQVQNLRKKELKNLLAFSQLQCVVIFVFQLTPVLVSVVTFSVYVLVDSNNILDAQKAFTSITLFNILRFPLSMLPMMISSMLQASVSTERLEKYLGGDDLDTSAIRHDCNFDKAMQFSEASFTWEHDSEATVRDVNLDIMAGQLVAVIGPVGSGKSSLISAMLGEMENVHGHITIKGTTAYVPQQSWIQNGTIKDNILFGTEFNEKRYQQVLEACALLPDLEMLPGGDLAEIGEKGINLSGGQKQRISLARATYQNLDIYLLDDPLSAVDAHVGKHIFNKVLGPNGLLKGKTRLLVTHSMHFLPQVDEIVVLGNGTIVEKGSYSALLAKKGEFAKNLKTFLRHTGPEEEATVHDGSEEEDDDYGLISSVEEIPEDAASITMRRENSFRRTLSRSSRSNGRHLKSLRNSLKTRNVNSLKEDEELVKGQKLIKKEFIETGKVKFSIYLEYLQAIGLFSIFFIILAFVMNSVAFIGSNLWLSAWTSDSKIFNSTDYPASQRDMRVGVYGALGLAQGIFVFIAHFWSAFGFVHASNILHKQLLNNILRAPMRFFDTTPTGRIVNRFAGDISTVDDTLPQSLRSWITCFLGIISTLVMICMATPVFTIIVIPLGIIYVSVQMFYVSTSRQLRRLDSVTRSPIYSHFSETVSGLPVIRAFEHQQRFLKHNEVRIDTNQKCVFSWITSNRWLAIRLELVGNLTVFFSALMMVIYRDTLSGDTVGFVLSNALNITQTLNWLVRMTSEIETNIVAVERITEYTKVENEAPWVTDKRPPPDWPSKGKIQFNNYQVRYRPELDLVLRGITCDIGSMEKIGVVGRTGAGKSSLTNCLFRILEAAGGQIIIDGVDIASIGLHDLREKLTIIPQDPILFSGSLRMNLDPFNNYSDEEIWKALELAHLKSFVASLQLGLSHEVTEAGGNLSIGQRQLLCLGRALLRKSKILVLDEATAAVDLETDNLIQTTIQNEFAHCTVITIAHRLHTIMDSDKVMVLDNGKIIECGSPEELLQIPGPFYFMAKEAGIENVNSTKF
In short: as §1

[6] = system: intestinal segments (duodenum, jejunum, ileum and colon); assay: In situ single-pass intestinal perfusion; assay type: in vivo, rats; settings: 125, 250, 500 μg/mL; taken to indicate passive diffusion
BCRP [7] = biological target: T2, BCRP (Rattus norvegicus, UniProt Q80W57); assay: SPIP with BCRP inhibitor reserpine; assay type: in vivo, rats; settings: Res 50 μmol/L; increase taken to indicate a substrate of BCRP
T2 sequence (Q80W57 1-657): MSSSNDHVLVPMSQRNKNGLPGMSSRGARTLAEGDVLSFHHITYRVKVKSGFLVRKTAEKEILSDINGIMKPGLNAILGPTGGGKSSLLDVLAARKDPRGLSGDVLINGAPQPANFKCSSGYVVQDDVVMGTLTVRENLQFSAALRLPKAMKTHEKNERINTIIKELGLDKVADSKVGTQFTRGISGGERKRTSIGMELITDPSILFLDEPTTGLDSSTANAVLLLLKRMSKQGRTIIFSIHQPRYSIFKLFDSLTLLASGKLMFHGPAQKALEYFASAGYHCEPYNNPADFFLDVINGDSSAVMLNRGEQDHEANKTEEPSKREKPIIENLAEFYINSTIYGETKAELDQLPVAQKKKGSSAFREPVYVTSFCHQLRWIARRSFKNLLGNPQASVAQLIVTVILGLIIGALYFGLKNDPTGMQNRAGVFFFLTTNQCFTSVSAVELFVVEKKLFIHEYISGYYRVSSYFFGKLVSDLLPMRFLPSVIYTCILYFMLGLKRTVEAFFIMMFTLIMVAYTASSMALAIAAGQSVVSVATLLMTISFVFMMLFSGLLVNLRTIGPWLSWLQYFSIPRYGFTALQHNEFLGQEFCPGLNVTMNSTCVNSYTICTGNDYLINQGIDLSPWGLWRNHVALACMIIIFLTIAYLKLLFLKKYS

[8] = system: RAW264.7 macrophages stimulated by LPS; assay: NO release and ELISA of TNF-α, IL-6 and IL-10 in LPS-stimulated RAW264.7; assay type: cell-based, mouse; settings: LPS 1 µg/mL, paeonol 5 μg/mL, Pae-Lips 2.5, 5, 10 μg/mL
In short: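 RAW264.7 cells (DMEM, 20% FBS, 37°C, 5% CO2) seeded at 15,000/well and grown 24 h. Pretreated 2 h with free test compound (5 μg/mL final) or liposomes (2.5, 5, 10 μg/mL final). Then stimulated with LPS 1 µg/mL final (unstimulated control kept) for 20 h. Supernatant NO measured by kit; IL-6, TNF-α and IL-10 by ELISA.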

[9] = Transport study in Caco-2 cell monolayer; assay type: in vitro ADME; settings: human, Caco-2, pH 7.4
In short: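 Caco-2 cells grown in α-MEM with 20% FBS, 1% NEAA, 4 mM glutamine and pen/strep. Seeded on transwells and cultured 21 days; monolayers with TEER >300 Ω·cm2 used. In pH 7.4 HBSS, free or liposomal test compound (2.5, 5, 10 μg/mL) added apically (A→B) or basolaterally (B→A). Receiver sampled at 30–180 min with replacement. Triplicate runs; Papp from ΔQ/Δt, area and C0; efflux ratio derived.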

MRP2 [10] = biological target: MRP2 (Rattus norvegicus, UniProt Q63120); assay: SPIP with MRP2 inhibitor indomethacin; assay type: in vivo, rats; settings: Indo 200 μmol/L; increase taken to indicate a substrate of MRP2
Sequence of MRP2 (Rattus norvegicus, UniProt Q63120) (Q63120 whole entry): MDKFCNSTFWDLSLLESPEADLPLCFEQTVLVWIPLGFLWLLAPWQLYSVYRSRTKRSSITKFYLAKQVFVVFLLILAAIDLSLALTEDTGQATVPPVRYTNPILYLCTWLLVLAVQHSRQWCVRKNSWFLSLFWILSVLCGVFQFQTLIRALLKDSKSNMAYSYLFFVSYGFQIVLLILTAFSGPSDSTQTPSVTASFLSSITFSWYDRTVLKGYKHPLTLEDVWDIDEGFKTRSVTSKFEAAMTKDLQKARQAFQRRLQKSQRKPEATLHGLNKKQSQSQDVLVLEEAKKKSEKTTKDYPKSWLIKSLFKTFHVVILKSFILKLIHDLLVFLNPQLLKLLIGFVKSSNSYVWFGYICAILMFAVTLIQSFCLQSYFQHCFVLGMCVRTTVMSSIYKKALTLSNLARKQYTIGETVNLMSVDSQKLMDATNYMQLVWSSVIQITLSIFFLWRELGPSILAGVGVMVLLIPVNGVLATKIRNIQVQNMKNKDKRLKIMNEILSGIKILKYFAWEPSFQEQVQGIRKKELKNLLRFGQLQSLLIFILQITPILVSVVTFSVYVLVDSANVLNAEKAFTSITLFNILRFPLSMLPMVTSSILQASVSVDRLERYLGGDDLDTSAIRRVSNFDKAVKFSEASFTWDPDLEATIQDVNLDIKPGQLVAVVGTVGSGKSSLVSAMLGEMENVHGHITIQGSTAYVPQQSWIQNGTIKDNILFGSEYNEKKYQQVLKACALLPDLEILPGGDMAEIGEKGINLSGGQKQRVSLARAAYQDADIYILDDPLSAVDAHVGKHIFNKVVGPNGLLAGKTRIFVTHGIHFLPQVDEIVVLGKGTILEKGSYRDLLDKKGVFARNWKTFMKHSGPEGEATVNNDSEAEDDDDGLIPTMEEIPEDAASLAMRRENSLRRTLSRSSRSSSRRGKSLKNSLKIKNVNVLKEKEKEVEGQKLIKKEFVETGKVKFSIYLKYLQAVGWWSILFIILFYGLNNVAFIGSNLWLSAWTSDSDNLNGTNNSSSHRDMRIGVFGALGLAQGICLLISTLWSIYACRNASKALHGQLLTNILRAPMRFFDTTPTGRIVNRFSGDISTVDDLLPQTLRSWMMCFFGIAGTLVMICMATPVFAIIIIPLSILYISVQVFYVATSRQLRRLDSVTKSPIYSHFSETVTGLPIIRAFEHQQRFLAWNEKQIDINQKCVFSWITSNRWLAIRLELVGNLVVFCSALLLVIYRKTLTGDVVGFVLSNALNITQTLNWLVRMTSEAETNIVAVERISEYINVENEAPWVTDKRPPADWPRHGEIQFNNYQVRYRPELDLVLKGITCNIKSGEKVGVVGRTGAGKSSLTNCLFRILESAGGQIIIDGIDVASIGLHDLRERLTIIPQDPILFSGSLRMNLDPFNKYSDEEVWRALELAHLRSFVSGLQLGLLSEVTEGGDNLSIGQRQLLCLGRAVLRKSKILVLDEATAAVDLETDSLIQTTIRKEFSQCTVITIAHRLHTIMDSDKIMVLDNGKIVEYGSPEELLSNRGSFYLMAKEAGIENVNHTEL

In vitro drug release = assay type: physicochemical; settings: PBS (pH 7.4), 24 hours, 37°C
In short: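 Dialysis bags holding 2 mL of free suspension or liposomes with equal drug content. Immersed in 60 mL PBS pH 7.4, SGF or SIF, each with 0.5% Tween-80, shaken at 37°C, 100 rpm. 1 mL withdrawn at intervals and replaced with fresh medium. Drug quantified by HPLC (C18, methanol:water 80:20, 254 nm). Cumulative release % calculated with sampling correction, then fitted to kinetic models.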

For O=C(O)c1cc(/N=N/c2ccc(S(=O)(=O)Nc3ccccn3)cc2)ccc1O [SASP], the colon histopathology finding (UC induced by DSS) was “no obvious lesions”.
In the case of COc1ccc(C(C)=O)c(O)c1 [Paeonol, 2’-hydroxy-4’-methoxyacetophenone], the viability at 24 h, 5 μg/mL [1] is reported as over 80%, the “Papp value (AP-BL) with Ver” value (P-gp [2]) is reported as “significantly increased” and the Caco-2 cell viability (Caco-2 cells; concentration exceeds 10 μg/mL) is reported as “significantly reduced”. The “survival rate of Caco-2 cells” value (Caco-2 cells; within 10 μg/mL, 4 hours) was “greater than 90%”, the “Papp value (AP-BL) with Res” value (BCRP [3]) was “significantly increased” and the “Papp in each intestinal segment after adding Ver” value (P-gp [4]) was “significantly increased”. For the same molecule, the “Papp value (AP-BL) with Indo” value (MRP2 [5]) was “significantly increased”, the “Papp values at different concentrations” value [6] was “no significant difference” and the “Papp in each intestinal segment after adding Res” value (BCRP [7]) was “significantly increased”. The “IL-10 level vs LPS group” value [8] was “increased”, the “IL-6 level vs LPS group” value ([8]; p < 0.05) was “decreased” and the “NO level vs LPS group” value ([8]; p < 0.05) was “decreased”. For the same molecule, the “TNF-α level vs LPS group” value ([8]; p < 0.05) was “decreased”, the Papp A→B at 180 min, 2.5 μg/mL [9] was 3.25 ± 0.32 ×10⁻⁶ cm/s and the Papp A→B at 180 min, 5 μg/mL [9] was 3.62 ± 0.13 ×10⁻⁶ cm/s. The Papp A→B at 180 min, 10 μg/mL [9] was 3.65 ± 0.52 ×10⁻⁶ cm/s, the Papp B→A at 180 min, 2.5 μg/mL [9] was 4.17 ± 0.22 ×10⁻⁶ cm/s and the Papp B→A at 180 min, 5 μg/mL [9] was 5.19 ± 0.3 ×10⁻⁶ cm/s. For the same molecule, the Papp B→A at 180 min, 10 μg/mL [9] was 5.32 ± 0.67 ×10⁻⁶ cm/s, the “Papp in each intestinal segment after adding Indo” value (MRP2 [10]) was “significantly increased” and the “cumulative release percentage (P%)” value (In vitro drug release) was 36.05 ± 2.94%.
